Measurements published in ChEMBL document CHEMBL3286116, “Synthesis, biological evaluation and structure-activity correlation study of a series of imidazol-based compounds as Candida albicans inhibitors” (Eur J Med Chem, 2014).

Columns and labels:
Format in all cases: functional
Pichia kudriavzevii [1] = test: Antifungal activity against Candida krusei DSM 6128 after 48 hrs by CLSI broth microdilution method; settings: DSM 6128, 48 h
Procedure, shortened: (§1)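 Yeast CLSI broth microdilution (M27-A3). Compounds dissolved in DMSO at 100× the top test concentration, then diluted as serial two-fold dilutions in RPMI 1640 to final 0.125–64. Inoculum was 1.0–1.5 × 10^3 cells mL−1, incubated at 35 °C and read for growth at 48 h. MIC is the lowest concentration giving ≥50% growth inhibition versus growth control. Reported as the median of five replicates and as the geometric mean.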

[2] = tested on: Trichophyton mentagrophytes; test: Antifungal activity against Trichophyton mentagrophytes PMC 6531 after 72 hrs by CLSI broth microdilution method; settings: PMC 6531, 72 h
Procedure, shortened: (§2)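 Dermatophytes tested by CLSI broth microdilution for filamentous fungi (M38-A2). Serial two-fold dilutions of DMSO-dissolved compound in RPMI 1640, final 0.125–64. Inoculum was 0.4–5 × 10^4 CFU mL−1, incubated at 35 °C and read at 72 h. MIC80 is the lowest concentration giving ≥80% growth inhibition versus growth control. Median of five replicates, plus geometric mean.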

Nakaseomyces glabratus [3] = test: Ratio of fluconazole MIC to compound MIC for Candida glabrata PMC 0850R after 48 hrs by CLSI broth microdilution method
Candida albicans [4] = test: Antifungal activity against Candida albicans ATCC 76615 after 48 hrs by CLSI broth microdilution method; settings: ATCC 76615, 48 h; procedure, shortened: as §1
Nakaseomyces glabratus [5] = test: Antifungal activity against Candida glabrata PMC 0851R after 48 hrs by CLSI broth microdilution method; procedure, shortened: as §1
Candida albicans [6] = test: Antifungal activity against Candida albicans ATCC 3153 after 48 hrs by CLSI broth microdilution method; settings: ATCC 3153, 48 h; procedure, shortened: as §1
Nakaseomyces glabratus [7] = test: Ratio of fluconazole MIC to compound MIC for Candida glabrata PMC 0853R after 48 hrs by CLSI broth microdilution method
Candida albicans [8] = test: Antifungal activity against Candida albicans PMC 1041R after 48 hrs by CLSI broth microdilution method; procedure, shortened: as §1
Cryptococcus neoformans [9] = test: Antifungal activity against Cryptococcus neoformans PMC 2111 after 72 hrs by CLSI broth microdilution method; settings: PMC 2111, 72 h
Procedure, shortened: (§3)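 Cryptococcus neoformans tested by CLSI broth microdilution in RPMI 1640, with serial two-fold dilutions from DMSO stocks at 100× the top concentration, final 0.125–64. Inoculum was 1.0–1.5 × 10^3 cells mL−1 at 35 °C, with growth read at 72 h. MIC is the lowest concentration with ≥50% growth inhibition versus control. Median of five replicates, plus geometric mean.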

Candida tropicalis [10] = test: Antifungal activity against Candida tropicalis DSM 11953 after 48 hrs by CLSI broth microdilution method; settings: DSM 11953, 48 h; procedure, shortened: as §1
Cryptococcus neoformans [11] = test: Antifungal activity against Cryptococcus neoformans PMC 2103 after 72 hrs by CLSI broth microdilution method; settings: PMC 2103, 72 h; procedure, shortened: as §3
Cryptococcus neoformans [12] = test: Antifungal activity against Cryptococcus neoformans PMC 2123 after 72 hrs by CLSI broth microdilution method; settings: PMC 2123, 72 h; procedure, shortened: as §3
Nakaseomyces glabratus [13] = test: Antifungal activity against Candida glabrata PMC 0805 after 48 hrs by CLSI broth microdilution method; settings: PMC 0805, 48 h; procedure, shortened: as §1
Candida albicans [14] = test: Antifungal activity against Candida albicans ATCC 10231 after 48 hrs by CLSI broth microdilution method; settings: ATCC 10231, 48 h; procedure, shortened: as §1
Pichia kudriavzevii [15] = test: Antifungal activity against Candida krusei PMC 0613 after 48 hrs by CLSI broth microdilution method; settings: PMC 0613, 48 h; procedure, shortened: as §1
Candida albicans [16] = test: Ratio of fluconazole MIC to compound MIC for Candida albicans PMC 1040R after 48 hrs by CLSI broth microdilution method
Candida albicans [17] = test: Antifungal activity against Candida albicans ATCC 90028 after 48 hrs by CLSI broth microdilution method; settings: ATCC 90028, 48 h; procedure, shortened: as §1
[18] = tested on: Trichophyton mentagrophytes; test: Antifungal activity against Trichophyton mentagrophytes PMC 6552 after 72 hrs by CLSI broth microdilution method; settings: PMC 6552, 72 h; procedure, shortened: as §2
Nakaseomyces glabratus [19] = test: Antifungal activity against Candida glabrata PMC 0853R after 48 hrs by CLSI broth microdilution method; procedure, shortened: as §1
Nakaseomyces glabratus [20] = test: Antifungal activity against Candida glabrata PMC 0850R after 48 hrs by CLSI broth microdilution method; procedure, shortened: as §1
Candida albicans [21] = test: Ratio of fluconazole MIC to compound MIC for Candida albicans PMC 1042R after 48 hrs by CLSI broth microdilution method
Candida albicans [22] = test: Antifungal activity against Candida albicans PMC 1042R after 48 hrs by CLSI broth microdilution method; procedure, shortened: as §1
Candida albicans [23] = test: Antifungal activity against Candida albicans ATCC 20891 after 48 hrs by CLSI broth microdilution method; settings: ATCC 20891, 48 h; procedure, shortened: as §1
Candida albicans [24] = test: Antifungal activity against Candida albicans ATCC 24433 after 48 hrs by CLSI broth microdilution method; settings: ATCC 24433, 48 h; procedure, shortened: as §1
Nakaseomyces glabratus [25] = test: Antifungal activity against Candida glabrata PMC 0807 after 48 hrs by CLSI broth microdilution method; settings: PMC 0807, 48 h; procedure, shortened: as §1
Nannizzia gypsea [26] = test: Antifungal activity against Microsporum gypseum DSM 3824 after 72 hrs by CLSI broth microdilution method; settings: DSM 3824, 72 h; procedure, shortened: as §2
[27] = tested on: Trichophyton mentagrophytes; test: Antifungal activity against Trichophyton mentagrophytes PMC 6509 after 72 hrs by CLSI broth microdilution method; settings: PMC 6509, 72 h; procedure, shortened: as §2
Nakaseomyces glabratus [28] = test: Ratio of fluconazole MIC to compound MIC for Candida glabrata PMC 0851R after 48 hrs by CLSI broth microdilution method
Cryptococcus neoformans [29] = test: Antifungal activity against Cryptococcus neoformans PMC 2102 after 72 hrs by CLSI broth microdilution method; settings: PMC 2102, 72 h; procedure, shortened: as §3
[30] = tested on: Trichophyton mentagrophytes; test: Antifungal activity against Trichophyton mentagrophytes PMC 6503 after 72 hrs by CLSI broth microdilution method; settings: PMC 6503, 72 h; procedure, shortened: as §2
Candida tropicalis [31] = test: Antifungal activity against Candida tropicalis PMC 0910 after 48 hrs by CLSI broth microdilution method; settings: PMC 0910, 48 h; procedure, shortened: as §1
Cryptococcus neoformans [32] = test: Antifungal activity against Cryptococcus neoformans PMC 2115 after 72 hrs by CLSI broth microdilution method; settings: PMC 2115, 72 h; procedure, shortened: as §3
Candida parapsilosis [33] = test: Antifungal activity against Candida parapsilosis DSM 11224 after 48 hrs by CLSI broth microdilution method; settings: Lodderomyces parapsilosis, DSM 11224, 48 h; procedure, shortened: as §1
Cryptococcus neoformans [34] = test: Antifungal activity against Cryptococcus neoformans DSM 11959 after 72 hrs by CLSI broth microdilution method; settings: DSM 11959, 72 h; procedure, shortened: as §3
Candida albicans [35] = test: Antifungal activity against Candida albicans ATCC 10261 after 48 hrs by CLSI broth microdilution method; settings: ATCC 10261, 48 h; procedure, shortened: as §1
Nannizzia gypsea [36] = test: Antifungal activity against Microsporum gypseum PMC 7331 after 72 hrs by CLSI broth microdilution method; settings: PMC 7331, 72 h; procedure, shortened: as §2
Cryptococcus neoformans [37] = test: Antifungal activity against Cryptococcus neoformans PMC 2107 after 72 hrs by CLSI broth microdilution method; settings: PMC 2107, 72 h; procedure, shortened: as §3
Nakaseomyces glabratus [38] = test: Ratio of fluconazole MIC to compound MIC for Candida glabrata PMC 0852R after 48 hrs by CLSI broth microdilution method
Nannizzia gypsea [39] = test: Antifungal activity against Microsporum gypseum PMC 7303 after 72 hrs by CLSI broth microdilution method; settings: PMC 7303, 72 h; procedure, shortened: as §2
[40] = tested on: Trichophyton mentagrophytes; test: Antifungal activity against Trichophyton mentagrophytes PMC 6515 after 72 hrs by CLSI broth microdilution method; settings: PMC 6515, 72 h; procedure, shortened: as §2
Candida albicans [41] = test: Antifungal activity against Candida albicans PMC 1011 after 48 hrs by CLSI broth microdilution method; settings: PMC 1011, 48 h; procedure, shortened: as §1
Candida parapsilosis [42] = test: Antifungal activity against Candida parapsilosis ATCC 22019 after 48 hrs by CLSI broth microdilution method; settings: Lodderomyces parapsilosis, ATCC 22019, 48 h; procedure, shortened: as §1
Candida albicans [43] = test: Ratio of fluconazole MIC to compound MIC for Candida albicans PMC 1041R after 48 hrs by CLSI broth microdilution method
Cryptococcus neoformans [44] = test: Antifungal activity against Cryptococcus neoformans PMC 2136 after 72 hrs by CLSI broth microdilution method; settings: PMC 2136, 72 h; procedure, shortened: as §3
[45] = tested on: Trichophyton mentagrophytes; test: Antifungal activity against Trichophyton mentagrophytes DSM 4870 after 72 hrs by CLSI broth microdilution method; settings: DSM 4870, 72 h; procedure, shortened: as §2
Candida albicans [46] = test: Antifungal activity against Candida albicans PMC 1040R after 48 hrs by CLSI broth microdilution method; procedure, shortened: as §1
Nakaseomyces glabratus [47] = test: Antifungal activity against Candida glabrata PMC 0852R after 48 hrs by CLSI broth microdilution method; procedure, shortened: as §1

O=C(O[C@H](Cn1ccnc1)c1ccc(Cl)cc1)N1CCN(c2ccc(Cl)cc2)CC1
0.5 µg/mL: MIC50 (Candida albicans [4]) | MIC50 (Nakaseomyces glabratus [13]) | MIC50 (Candida albicans [14]) | MIC50 (Pichia kudriavzevii [15]) | MIC50 (Candida parapsilosis [33]) | MIC50 (Candida albicans [35]) | MIC50 (Candida parapsilosis [42])
0.25 µg/mL: MIC50 (Candida albicans [6]) | MIC50 (Candida albicans [23]) | MIC50 (Candida albicans [24])
1 µg/mL: MIC80 [18] | MIC50 (Candida albicans [22]) | MIC80 (Nannizzia gypsea [36]) | MIC80 (Nannizzia gypsea [39])
4 µg/mL: MIC50 (Pichia kudriavzevii [1]) | MIC50 (Candida albicans [8]) | MIC50 (Candida tropicalis [10]) | MIC50 (Cryptococcus neoformans [11]) | MIC50 (Cryptococcus neoformans [12]) | MIC50 (Nakaseomyces glabratus [19]) | MIC50 (Nakaseomyces glabratus [20]) | MIC50 (Nakaseomyces glabratus [25]) | MIC50 (Cryptococcus neoformans [29]) | MIC50 (Cryptococcus neoformans [32]) | MIC50 (Cryptococcus neoformans [34]) | MIC80 [40] | MIC50 (Cryptococcus neoformans [44]) | MIC50 (Nakaseomyces glabratus [47])
0.125 µg/mL: MIC50 (Candida albicans [17]) | MIC50 (Candida albicans [41])
10: Ratio (Nakaseomyces glabratus [3]) | Ratio (Nakaseomyces glabratus [7]) | Ratio (Candida albicans [16]) | Ratio (Candida albicans [21]) | Ratio (Nakaseomyces glabratus [28]) | Ratio (Nakaseomyces glabratus [38]) | Ratio (Candida albicans [43])
16 µg/mL: MIC80 [45]
2 µg/mL: MIC50 (Cryptococcus neoformans [9]) | MIC80 [30] | MIC50 (Candida tropicalis [31]) | MIC50 (Cryptococcus neoformans [37])
32 µg/mL: MIC50 (Candida albicans [46])
8 µg/mL: MIC80 [2] | MIC50 (Nakaseomyces glabratus [5]) | MIC80 (Nannizzia gypsea [26]) | MIC80 [27]

O=C(Nc1ccc(N2CCN(c3ccc(Cl)cc3)CC2)cc1)O[C@@H](Cn1ccnc1)c1ccc(F)cc1
0.0625 µg/mL: MIC50 (Nakaseomyces glabratus [13]) | MIC50 (Pichia kudriavzevii [15]) | MIC50 (Candida albicans [23]) | MIC50 (Candida parapsilosis [33]) | MIC50 (Candida albicans [41]) | MIC50 (Cryptococcus neoformans [44])
0.06 µg/mL: MIC50 (Cryptococcus neoformans [11])
1 µg/mL: MIC50 (Candida albicans [22])
4 µg/mL: MIC80 [2] | MIC80 [27] | MIC80 [30] | MIC80 (Nannizzia gypsea [36]) | MIC80 [40] | MIC80 [45]
0.125 µg/mL: MIC50 (Candida albicans [17]) | MIC50 (Cryptococcus neoformans [34]) | MIC50 (Candida albicans [35]) | MIC50 (Candida parapsilosis [42])
0.5 µg/mL: MIC50 (Pichia kudriavzevii [1]) | MIC50 (Candida albicans [4]) | MIC50 (Candida albicans [6]) | MIC50 (Candida albicans [8]) | MIC50 (Cryptococcus neoformans [9]) | MIC50 (Candida albicans [24])
15: Ratio (Nakaseomyces glabratus [3]) | Ratio (Nakaseomyces glabratus [7]) | Ratio (Candida albicans [16]) | Ratio (Candida albicans [21]) | Ratio (Nakaseomyces glabratus [28]) | Ratio (Nakaseomyces glabratus [38]) | Ratio (Candida albicans [43])
0.25 µg/mL: MIC50 (Candida tropicalis [10]) | MIC50 (Cryptococcus neoformans [12]) | MIC50 (Candida albicans [14]) | MIC50 (Nakaseomyces glabratus [20]) | MIC50 (Nakaseomyces glabratus [25]) | MIC50 (Cryptococcus neoformans [29]) | MIC50 (Cryptococcus neoformans [32]) | MIC50 (Cryptococcus neoformans [37])
64 µg/mL: MIC50 (Nakaseomyces glabratus [5]) | MIC50 (Candida albicans [46])
2 µg/mL: MIC80 [18] | MIC50 (Nakaseomyces glabratus [19]) | MIC80 (Nannizzia gypsea [26]) | MIC50 (Candida tropicalis [31]) | MIC80 (Nannizzia gypsea [39]) | MIC50 (Nakaseomyces glabratus [47])
